Assay results reported in ChEMBL document CHEMBL4699497, “Synthesis of indole-tethered [1,3,4]thiadiazolo and [1,3,4]oxadiazolo[3,2-a]pyrimidin-5-one hybrids as anti-pancreatic cancer agents” (Bioorg Med Chem Lett, 2020).

Tested on: PANC-1
Experiment: Cytotoxicity against human PANC1 cells assessed as reduction in cell viability measured after 48 hrs by MTS assay
Type: functional, cell-based
Details: for IC50: PANC-1, 48 h
Procedure, shortened: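 Human PANC-1 pancreatic cancer cells exposed to a range of doses of each compound for 48 h. Surviving cells quantified by MTS viability read-out, and IC50 derived from the dose-response curves.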

SMILES	inhibition	IC50 [µM]
O=c1c(-n2ccc3ccccc32)cnc2oc(-c3ccc(Cl)cc3)nn12	Dose-dependent effect	94.9
O=c1c(-n2ccc3ccccc32)cnc2oc(-c3ccccc3)nn12	Dose-dependent effect	21.1
O=c1c(-n2ccc3ccccc32)cnc2sc(-c3cccc(Br)c3)nn12	–	> 100
Cc1cc2ccccc2n1-c1cnc2sc(-c3ccccc3)nn2c1=O	–	> 100
Cc1cc2ccccc2n1-c1cnc2sc(-c3ccccc3Cl)nn2c1=O	–	> 100
Cc1cc2ccccc2n1-c1cnc2sc(-c3cccc(Br)c3)nn2c1=O	–	> 100
O=c1c(-n2ccc3ccccc32)cnc2oc(-c3ccccc3Cl)nn12	Dose-dependent effect	7.7
O=c1c(-n2ccc3ccccc32)cnc2oc(-c3ccc(Br)cc3)nn12	Dose-dependent effect	90.5
O=c1c(-n2ccc3ccccc32)cnc2sc(-c3ccc(Cl)cc3)nn12	–	> 100
O=c1c(-n2ccc3ccccc32)cnc2sc(-c3ccccc3)nn12	–	> 100
Nc1ccn([C@@H]2O[C@H](CO)[C@@H](O)C2(F)F)c(=O)n1 [GEMCITABINE]	–	> 500
O=c1c(-n2ccc3ccccc32)cnc2sc(-c3ccc(Br)cc3)nn12	–	> 100
O=c1c(-n2ccc3ccccc32)cnc2sc(-c3ccccc3Cl)nn12	–	> 100
Cc1cc2ccccc2n1-c1cnc2oc(-c3ccc(Cl)cc3)nn2c1=O	Dose-dependent effect	40
O=c1c(-n2ccc3ccccc32)cnc2sc(-c3cccc(Cl)c3)nn12	–	> 100
Cc1cc2ccccc2n1-c1cnc2sc(-c3ccc(Br)cc3)nn2c1=O	–	> 100
